Tb MetRS inh – Trypanosoma brucei MetRS inhibition; hit rate 0.4% among 360,000; purified T. brucei MetRS, ATP depletion, Kinase-Glo luminescence; inhibition, % at 11.9 µM;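 active means inhibition above a per-plate cutoff of the control wells' mean inhibition plus 3 SD, cut at about 5.5% in these data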
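assay system = parasite MetRS enzyme | timing = 15 min preincubation, 2 h reaction, all 25 °C | evaluation = percent inhibition relative to median high and low control wells | medium = HEPES buffer containing pyrophosphatase, BSA, spermine, DTT | compound = single dose, 11.9 µM final nominal, 0.9% final DMSO | detection = Kinase-Glo luminescence, ATP depletion format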
SMARCA2 activ – increases SMARCA2 function in MMTV reporter cells. MG213 cells, MMTV-luciferase reporter, dexamethasone, overnight. activation, % at 9.1 µM. hit rate 1% among 370,000. AID 652017; in the data active means activation above about 7.8%
TAG inh – reduces triacylglycerol accumulation in H9c2 cells. Nile Red lipid (TAG) fluorescence; cells loaded with 200 µM oleic acid. inhibition, % at 12.5 µM. hit rate 0.66% among 230,000. AID 651582;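 active means pattern-corrected inhibition of lipid staining of at least 50% with the nuclear-stain viability signal not falling by more than 50%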
Efflux pump mplx – blocks antifungal efflux pumps in multiplex yeast assay. hit rate 0.44% among 330,000. S. cerevisiae Candida pump triplex, Nile Red efflux. AID 485275. inhibition, % at 10 µM;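 active means plate passing quality check with inhibition over a set limit, or well fluorescence over plate mean plus 4 SD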;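 further: Nile Red retained in pooled yeast measured as flow cytometry median fluorescence; higher means more Nile Red kept so more efflux inhibition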
AHR act – activates the human aryl hydrocarbon receptor; hit rate 2.5% among 320,000; activation, % at 5 µM; P35869; AHR-responsive luciferase reporter cells, luminescence; in the data active means activation above about 47%
Target sequence (P35869 whole entry, looked up): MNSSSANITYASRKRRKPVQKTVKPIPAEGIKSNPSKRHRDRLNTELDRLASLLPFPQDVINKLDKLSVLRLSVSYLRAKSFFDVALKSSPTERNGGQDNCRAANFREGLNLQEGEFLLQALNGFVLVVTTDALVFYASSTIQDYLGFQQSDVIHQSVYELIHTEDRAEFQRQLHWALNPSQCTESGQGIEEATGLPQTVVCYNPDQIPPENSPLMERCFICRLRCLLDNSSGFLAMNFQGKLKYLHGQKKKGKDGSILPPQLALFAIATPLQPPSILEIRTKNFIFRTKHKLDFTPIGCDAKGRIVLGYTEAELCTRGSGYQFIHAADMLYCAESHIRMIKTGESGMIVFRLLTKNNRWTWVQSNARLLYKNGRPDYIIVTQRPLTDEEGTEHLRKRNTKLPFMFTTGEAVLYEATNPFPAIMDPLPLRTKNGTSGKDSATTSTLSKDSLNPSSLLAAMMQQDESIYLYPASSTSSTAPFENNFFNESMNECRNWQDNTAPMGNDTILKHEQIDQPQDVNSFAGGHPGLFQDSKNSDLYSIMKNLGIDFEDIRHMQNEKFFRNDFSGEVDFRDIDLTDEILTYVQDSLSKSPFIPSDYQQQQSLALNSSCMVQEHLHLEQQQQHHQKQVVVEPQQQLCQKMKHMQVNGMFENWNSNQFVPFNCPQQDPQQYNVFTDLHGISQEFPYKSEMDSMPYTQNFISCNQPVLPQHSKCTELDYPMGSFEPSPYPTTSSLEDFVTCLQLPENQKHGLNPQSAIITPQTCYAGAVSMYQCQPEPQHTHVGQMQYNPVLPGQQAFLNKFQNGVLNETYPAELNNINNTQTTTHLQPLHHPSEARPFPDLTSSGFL
Numbers stand for hits; . = inactive; / = no result shown; ! = not active in a repeat. An excerpt weighted towards active compounds, which were near 4.1% of everything screened.

SMILES	Tb MetRS inh	SMARCA2 activ	TAG inh	Efflux pump mplx	AHR act
CN1CCCCC(NC(=O)CSc2ccccc2)C1=O (centres undefined)	/	.	/	/	/
CS(=O)(=O)N(CC(=O)Nc1ccc(Br)cc1F)C1CCCCC1	.	.	.	.	55.5
CCOC(=O)c1[nH]c2ccccc2c1NC(=O)COC	.	.	.	.	.
Nc1ccccc1SC1CC(=O)N(c2ccc3c(c2)OCCO3)C1=O (centres undefined)	.	.	.	.	.
O=[N+]([O-])c1ccc(Cl)c(S(=O)(=O)Nc2cccc(S(=O)(=O)NC3=NCCC3)c2)c1	.	.	.	.	52
N#CCCN1CCCc2cc(N=Nc3ccc(C(F)(F)F)cc3)ccc21	.	.	57	.	.
COC(=O)c1ccccc1NC(=O)CC(=O)Nc1ccccc1C(=O)OC	.	.	/	.	.
COc1cc(C(=O)NC2CCCCN(Cc3cccc(Cl)c3)C2=O)cc(OC)c1OC (centres undefined)	/	.	/	/	/
Cc1cc(C(=O)COC(=O)c2ccc[nH]c2=O)c(C)n1-c1ccccc1	.	.	/	.	.
CCOc1ccc(NC(=S)Nc2cccc3ccccc23)cc1	.	.	.	.	66
COc1ccc(S[C@]2(C(=O)N3CCN(c4ncccn4)CC3)CC(=O)N(S(=O)(=O)c3ccc(F)cc3)[C@@H]2c2ccc(OC)cc2)cc1	/	.	/	/	/
Cc1cc(N/N=C/c2c[nH]c3ccccc23)c2ccccc2n1	.	.	.	.	58.2
Cc1ccccc1CN1CCCCC(NC(=O)c2cccc(C(F)(F)F)c2)C1=O (centres undefined)	/	.	/	/	/
COC(=O)c1cccc(Cn2ccc3ccc(-c4ccc5ccn(C(=O)C6CCC6)c5c4)cc32)c1	/	.	/	/	/
Cc1ccc(CSCC(=O)Nc2ccc(F)cc2)cc1	.	.	/	.	68
COc1ccc(/C=C/c2ccc3cccc(O)c3n2)c(OC)c1OC	.	.	/	.	.
Cn1c(N/N=C/c2c[nH]c3ccccc23)nc2ccccc21	.	.	.	.	56.2
COCCOC(=O)N/C=C\c1nc2ccccc2c(=O)[nH]1	.	.	/	.	55
CC1(C)CC(=O)C2=C(C1)Nc1cc(Cl)ccc1S2	.	.	.	.	53
COc1ccc(-c2cn3ccc4ccccc4c3n2)cc1	.	.	.	.	48.2
CCOc1ccc(N(CC(=O)Nc2c(C)n(C)n(-c3ccccc3)c2=O)S(=O)(=O)c2cc(OC)ccc2OC)cc1	/	.	/	/	/
Oc1ccc(/C=N/N=C/c2ccc(O)c(O)c2)cc1O	.	.	.	.	.
O=C(CNC(=O)c1ccco1)N=Nc1c(O)n(CCc2ccccc2)c2ccccc12	.	.	.	.	59
CCOC(=O)N1CCN(C(=O)C[C@H]2C[C@@]3(C(=O)OC)C(=C[C@H](C(C)(C)C)O[C@@H]3C)N(Cc3ccc4c(c3)OCO4)C2=O)CC1	/	.	/	/	/
c1ccc(-c2ccc(C(c3ccccc3)n3ccnc3)cc2)cc1 (centres undefined)	.	.	.	.	48
SMILES	Tb MetRS inh	SMARCA2 activ	TAG inh	Efflux pump mplx	AHR act
O=c1c2ccccc2nc(-c2ccco2)n1/N=C/c1ccco1	.	.	.	.	62
COc1ccc(C(CNC(=O)c2ccccc2C)N2CCCC2)cc1 (centres undefined)	.	.	.	.	.
Cc1cccc(CCNC(=O)Cn2ncc3c2-c2cc(C)ccc2OC3)c1	/	.	/	/	/
Cc1nc2ccccc2n1CCc1ccccc1	.	.	.	.	.
Cn1c(O)c(N=NC(=O)CNC(=O)c2ccccc2)c2ccccc21	.	.	/	.	.
c1ccc2c(c1)[nH]c1c(NCC3CCCO3)ncnc12 (centres undefined)	54	.	.	.	.
COc1ccc(C(CNC(=O)c2oc3ccccc3c2C)N2CCCC2)cc1 (centres undefined)	.	.	.	.	47
c1ccc(CCn2nnc(-c3ccc(N4CCOCC4)cc3)n2)cc1	/	.	/	/	/
Cc1cccc(OCC(=O)N/N=C/c2cn[nH]c2-c2ccc(Cl)c(Cl)c2)c1	.	.	.	.	47.1
Cc1nn(-c2ccccn2)c2c1-c1nc(N)ncc1CC2	.	.	.	.	63
O=c1[nH]c2ccccc2nc1/C=C/c1ccc(F)cc1	.	.	.	.	74
Cn1cccc1C(=O)N1CCN(S(=O)(=O)c2ccc([N+](=O)[O-])cc2)CC1	/	.	/	/	/
COc1ccc(-c2nc3cccc(C)n3c2NCc2ccco2)cc1OC	.	.	.	.	57
O=C(Cn1ncc(Cl)c(Cl)c1=O)NC1CCCCC1	.	.	.	.	.
O=c1oc2ccccc2c(Nc2cccc3cccnc23)c1[N+](=O)[O-]	.	.	.	.	57.5
Cc1cc(=O)c2ccccc2n1Cc1ccccc1	.	.	/	.	57
COC(=O)[C@H](C(C)C)N(CCc1cn(Cc2ccc(C)cc2)nn1)S(=O)(=O)c1ccc(F)cc1Br	/	.	/	/	/
N#C/C(=N/Nc1ccc(OC(F)(F)F)cc1)C(N)=S	.	.	.	.	54
COc1cccc(NC(=O)c2cc([N+](=O)[O-])ccc2NC(=O)CNCC2CCCO2)c1 (centres undefined)	.	.	/	.	48
O=C1c2ccccc2C(=O)N1OCc1ccccc1	.	.	.	.	90
CCOC(=O)c1nn(-c2ccccc2)c2nnc(Cc3ccc(Cl)cc3)c(=O)n12	.	.	/	.	.
OCCCNc1nc(-c2ccc(Cl)cc2)nnc1-c1ccccc1	.	.	/	.	64.4
CCCCCCCCN1C(=O)[C@@H](CC(=O)NCCCN2CCCC2=O)C[C@@]2(C(=O)OC)C1=C[C@H](C(C)C)O[C@@H]2C1CC1	/	.	/	/	/
COc1ccc(CNC(=O)/C=C/c2ccccc2[N+](=O)[O-])cc1	.	.	.	.	.
Cc1ccc(/C=c2\sc3n(c2=O)CN(c2ccc(Br)cc2)CN=3)o1	.	.	.	.	.
SMILES	Tb MetRS inh	SMARCA2 activ	TAG inh	Efflux pump mplx	AHR act
CCOC(=O)[C@]12CCCCC/C=C\1N(CCc1ccc(Cl)cc1)C(=O)[C@H]2CC(=O)NCc1ccc(C)o1	/	.	/	/	/
Oc1cccc(/C=C/c2ccc3cccc(O)c3n2)c1	.	.	/	.	70.3
CC(C)(C)c1ccc(C#C[C@@H]2C=C[C@@H](O)[C@@H](CO)O2)cc1	/	.	/	/	/
CN1C(=O)/C(=C/c2ccccc2OCc2cccc(F)c2)N(C)C1=S	.	.	.	.	50.4
COc1cccc(O[C@H]2C=C[C@@H](c3ccccc3)O[C@@H]2CO)c1	/	.	/	/	/
O=C(N[C@@H](Cc1cccnc1)C(=O)N1CCC[C@H]1C(=O)NCCc1ccccc1Cl)c1ccco1	/	.	/	/	/
Nc1ccccc1-c1nc2ccccc2s1	.	.	.	.	57
O=C(Nc1nnc(Cc2ccc([N+](=O)[O-])cc2)s1)c1ccc2c(c1)OCO2	.	.	.	.	55
CCC(C)N(C(=O)Cn1nnc(-c2ccc(Cl)cc2)n1)C1CCS(=O)(=O)C1 (centres undefined)	.	.	.	.	.
Cc1ccc(-n2c(Cc3cccs3)nnc2SCC(=O)Nc2ccc(OCc3ccccc3)cc2)cc1	/	.	/	/	/
Cc1cc(N2CCN(CC(C)(C)O)C[C@H]2C)ccc1N1CCN(Cc2ccccc2)[C@H](C)C1	/	.	/	/	/
Cc1cccc(NC(=O)c2c(O)c3ccccc3[nH]c2=O)c1	.	.	/	.	.
CCOC(=O)c1c(C)[nH]c(N=Nc2ccc(C)cc2)c1C	.	.	/	.	.
Clc1cccc(Cc2c(-c3ccco3)nc3ccc(Br)cn23)c1	.	.	/	/	/

Screening data deposited in PubChem BioAssay by several laboratories.
